The record followed here is ChEMBL document CHEMBL1132389, “Novel farnesol and geranylgeraniol analogues: A potential new class of anticancer agents directed against protein prenylation” (J Med Chem, 1999).

A word on the IC50: it is the concentration that inhibits the measured activity by half. A word on the Km: it is the substrate concentration at which the rate is half of its maximum.

Bounds are passed on as bounds.

Series [1] addresses T1, Protein farnesyltransferase (Homo sapiens, UniProt P49354+P49356). Briefly: Inhibition of recombinant farnesyltransferase (mFTase) in scintillation proximity assay. Format: protein-complex assay. The method, boiled down:
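Recombinant mammalian FTase in scintillation proximity assay with streptavidin beads. Substrates: tritiated FPP (15–30 Ci/mmol, final 0.12 μM) and biotin-Aha-TKCVIM peptide (final 0.1 μM). IC50 determined. Ki from the same system with varied tritiated FPP concentrations.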
Background: Scintillation proximity formats need no separation of bound from free tracer.

Series [2] concerns the target Protein farnesyl/geranylgeranyl transferase (Homo sapiens) (UniProt P49354+P49356+P53609). Briefly: Relative IC50 for farnesyl and geranylgeranyl transferase. In kind it is protein-complex assay.
For series [3], the system named is NIH3T3. Kind of series: Inhibition of anchorage independent growth of H-Ras(61L)-transformed NIH3T3 fibroblasts in soft agar. Format: functional, cell-based. As to conditions: Mus musculus. The method, boiled down:
(§1)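 NIH3T3 fibroblasts transfected with H-Ras(61L) (H-Ras-F) or H-Ras(61L)CVLL (H-Ras-GG), kept in DMEM with 10% calf serum and 1% antibiotic/antimycotic at 37 °C, 10% CO2. Two-layer soft agar (0.6% bottom, 0.3% top). Cells seeded in the top layer with compound in ethanol over a concentration range, added only at seeding. Grown 2 weeks at 37 °C. Colonies stained with p-iodonitrotetrazolium violet 24 h before image-analysis count. IC50 reported.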

The subject of series [4] is NIH3T3. Kind of series: Inhibition of anchorage independent growth of H-Ras(61L)CVLL-transformed NIH3T3 fibroblasts in soft agar. The conditions noted are these: Mus musculus. Format: functional, cell-based. The gist of the method:
as §1

Series [5] concerns the target Geranylgeranyl transferase type I (Homo sapiens, UniProt P49354+P53609). Briefly: Inhibition of recombinant Geranylgeranyl transferase type I in scintillation proximity assay. Format: protein-complex assay. The gist of the method: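 Recombinant mammalian GGTase I in scintillation proximity assay with streptavidin beads, using tritiated GGPP and biotin-Aha-TKCVIL peptide as substrates. Run in the same manner as the FTase assay. IC50 and Ki values determined.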

In series [6] the target is T1, Protein farnesyltransferase. Kind of series: Relative Vmax compared to FPP in continuous spectrofluorimetric assay.
In series [7] the test system is C=CC/C(=C\COP(=O)(O)OP(=O)(O)O)CC/C=C(\C)CCC=C(C)C. Briefly: (§2) Km determined in continuous spectrofluorimetric assay. Format: protein-complex assay. As to conditions: Homo sapiens. The gist of the method:
(§3)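 Continuous fluorimetric assay with recombinant mammalian FTase and dansyl-GCVLS peptide. Buffer: Tris-HCl pH 7.0, DTT, MgCl2, ZnCl2, with 0.4% n-dodecyl-β-D-maltoside solution. Premixed 5 min at 30 °C. Isoprenoid diphosphate at final 0.10 to 5 μM. Reaction started with enzyme. Fluorescence (ex 350, em 486 nm) read for 300 s at 30 °C. Linear rate converted to μM/s using a separately measured enhancement factor for each substrate. Km derived from the rates.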

Series [8] has as its system C=C/C(=C\COP(=O)(O)OP(=O)(O)O)CC/C=C(\C)CCC=C(C)C. The description is as §2. In kind it is protein-complex assay. As to conditions: Homo sapiens. The method, boiled down: as §3

For `C=CC/C(=C\COP(=O)(O)OP(=O)(O)O)CC/C=C(\C)CC/C=C(\C)CCC=C(C)C`, in series [1], the concentration for half-maximal inhibition (IC50) came out at 0.453 µM. Besides, the Ratio in series [2] was 7.5.

Take `CC/C(=C\CO)CC/C=C(\C)CCC=C(C)C`: the concentration for half-maximal inhibition (IC50) in series [3] and in series [4] was over 25 µM throughout.

`CC(C)=CCC/C(C)=C/CC/C(=C/CO)c1ccccc1`: the half-inhibitory concentration (IC50) in series [3] and in series [4] was over 25 µM in each case.

Take `CC/C(=C\COP(=O)(O)OP(=O)(O)O)CC/C=C(\C)CCC=C(C)C`: the IC50 in series [1] was 0.215 µM; in series [5], over 100 µM. For the same molecule, the Ratio in series [2] was over 460.

As for `C=CC/C(=C\COP(=O)(O)OP(=O)(O)O)CC/C=C(\C)CCC=C(C)C`, the IC50 is 0.189 µM in series [1] and over 100 µM in series [5]. This molecule gave a Krel in series [6] of 0.0711. Also, the Ratio in series [2] is over 530.

With `C=CC/C(=C\CO)CC/C=C(\C)CC/C=C(\C)CCC=C(C)C`, the IC50 in series [3] is over 25 µM; in series [4] it was 4.6 µM.

Regarding `C=C/C(=C\COP(=O)(O)OP(=O)(O)O)CC/C=C(\C)CC/C=C(\C)CCC=C(C)C`, the IC50 in series [1] turned out to be 0.715 µM; in series [5] it was 3.05 µM. Besides, the Ratio in series [2] amounted to 4.3.

On to `C=CC/C(=C\CO)CC/C=C(\C)CCC=C(C)C`, for which the IC50 in series [3] is 10.2 µM; in series [4], over 25 µM.

With `C=C/C(=C\COP(=O)(O)OP(=O)(O)O)CC/C=C(\C)CCC=C(C)C`, the IC50 in series [1] was determined as 0.173 µM; in series [5], 100 µM. This molecule also came in with a Krel in series [6] of 0.524. For the same molecule, the Ratio in series [2] came to 600.

For `CC(C)=CCC/C(C)=C/CC/C(=C/COP(=O)(O)OP(=O)(O)O)c1ccccc1`, the half-maximal inhibitory concentration (IC50) in series [1] was 0.299 µM; in series [5], over 100 µM. Also, the Ratio in series [2] was over 340.

Take `C=C/C(=C\CO)CC/C=C(\C)CC/C=C(\C)CCC=C(C)C`: the half-inhibitory concentration (IC50) in series [3] is 18 µM; in series [4], 13.9 µM.

Consider `CC(C)=CCC/C(C)=C/CC/C(=C/COP(=O)(O)OP(=O)(O)O)C(C)(C)C`, for which the results for the 50% inhibitory concentration (IC50) in series [1] and in series [5] were 0.031 µM and 50 µM, respectively. For the same molecule, the Ratio in series [2] was 1600.

Regarding “Protein farnesyltransferase (Homo sapiens) (from UniProt P49354+P49356)”, the values for the Michaelis-Menten constant (Km) in series [7] and in series [8] were 0.703 µM and 0.156 µM, respectively.

With `C=C/C(=C\CO)CC/C=C(\C)CCC=C(C)C`, the 50% inhibitory concentration (IC50) was determined as 10.9 µM in series [3] and 14.1 µM in series [4].
